Source: ChEMBL document CHEMBL2311381, “Synthesis and biological activity of aminophthalazines and aminopyridazines as novel inhibitors of PGE2 production in cells” (Bioorg Med Chem Lett, 2013)
The source made the active and inactive calls. The rule behind the calls is not given here.

Tests used:
[1] = Inhibition of IL-1beta-induced PGE2 production in human HCA-7 cells after 72 hrs by EIA; type: functional, cell-based; settings: HCA-7, 72 h
Procedure, shortened: (§1)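 HCA-7 colon cancer cells were grown overnight in DMEM/10% FBS, then serum-starved for 18 h. They were stimulated with 10 ng/ml IL-1β together with compound (DMSO solution) in serum-free medium for 72 h. PGE2 in the supernatant was measured by EIA. Single-concentration screening was at 1 µM, giving % reduction ± SD (n = 3). EC50 values came from increasing concentrations. Celecoxib served as the positive control.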

[2] = target: T1, Prostaglandin G/H synthase 2 (Homo sapiens, UniProt P35354); assay: (§2) Inhibition of COX-2 (unknown origin) at 5 uM; settings: 5 µM
T1 sequence (P35354 whole entry): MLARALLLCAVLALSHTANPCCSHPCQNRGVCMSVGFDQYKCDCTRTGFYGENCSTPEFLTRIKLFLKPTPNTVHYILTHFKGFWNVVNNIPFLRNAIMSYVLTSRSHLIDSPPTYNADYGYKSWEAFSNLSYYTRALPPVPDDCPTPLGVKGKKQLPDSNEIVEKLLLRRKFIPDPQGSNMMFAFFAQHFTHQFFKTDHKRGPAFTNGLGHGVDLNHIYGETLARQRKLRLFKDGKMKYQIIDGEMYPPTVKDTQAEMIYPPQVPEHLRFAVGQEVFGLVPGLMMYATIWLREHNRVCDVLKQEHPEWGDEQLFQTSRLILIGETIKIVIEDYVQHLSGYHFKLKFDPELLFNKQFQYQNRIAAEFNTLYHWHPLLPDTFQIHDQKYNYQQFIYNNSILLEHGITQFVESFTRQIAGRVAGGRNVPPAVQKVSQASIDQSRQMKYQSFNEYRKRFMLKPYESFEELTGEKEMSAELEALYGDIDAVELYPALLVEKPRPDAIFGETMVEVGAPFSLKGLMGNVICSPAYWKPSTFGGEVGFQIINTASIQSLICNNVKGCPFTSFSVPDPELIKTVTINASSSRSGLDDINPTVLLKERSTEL
Procedure, shortened: (§3)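 Cell-free COX-2 activity measured with a fluorescent COX inhibitor screening kit, run per the kit instructions. Compounds were tested at 5 µM. Results are given as % inhibition ± SD (n = 3). Celecoxib served as the positive control. Dose-response curves were not run.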

[3] = (§4) Inhibition of IL-1beta-induced PGE2 production in human HCA-7 cells at 1 uM after 72 hrs by EIA; type: functional; settings: HCA-7, 72 h; procedure, shortened: as §1
[4] = target: T2, COX-2 (Prostaglandin G/H synthase 2) (Homo sapiens, UniProt P35354); assay: as §2; procedure, shortened: as §3
T2 sequence (P35354 whole entry): T1 sequence (P35354 whole entry)

[5] = target: HCA-7 cells (Homo sapiens); assay: Inhibition of PGE2 production in human HCA-7 cells
HCA-7 = assay: as §4; type: functional; procedure, shortened: as §1

CCc1ccc(Nc2nnc(-c3ccc(OC)cc3)c3ccccc23)cc1
EC50 [1]: 930 nM | inhibition (INH) [2]: Not Active | inhibition at 1 µM [3]: 85%

CCOC(=O)c1ccc(Nc2nnc(-c3ccccc3)c3ccccc23)cc1
inhibition at 1 µM [3]: 18.4%

Cc1ccc(Nc2nnc(-c3ccc(N(C)C)cc3)c3ccccc23)cc1
EC50 [1]: 420 nM | inhibition at 5 µM [4]: 14.2% | inhibition at 1 µM [3]: 94.4%

Cc1ccc(Nc2nnc(-c3ccccc3Cl)c3ccccc23)cc1
EC50 [1]: 380 nM | inhibition (INH) [2]: Not Active | inhibition at 1 µM [3]: 97.2%

Clc1cccc(Nc2nnc(-c3ccccc3)c3ccccc23)c1
EC50 [1]: 500 nM | inhibition at 5 µM [4]: 10.1% | inhibition at 1 µM [3]: 79.4%

COc1cccc(-c2nnc(Nc3ccc(C)cc3)c3ccccc23)c1
inhibition at 1 µM [3]: 62%

Cc1ccc(Nc2nnc(-c3cncnc3)c3ccccc23)cc1
inhibition at 1 µM [3]: 15.1%

COc1ccc(Nc2nnc(-c3ccc(C(=O)NCCO)cc3)c3ccccc23)cc1
inhibition at 1 µM [3]: 39.2%

COc1ccc(N(C)c2nnc(-c3ccccc3)c3ccccc23)cc1
EC50 [1]: 220 nM | inhibition at 5 µM [4]: 21.4% | inhibition at 1 µM [3]: 92.4%

Cc1ccc(Nc2nnc(-c3cccc(Cl)c3)c3ccccc23)cc1
EC50 [1]: 860 nM | inhibition (INH) [2]: Not Active | inhibition at 1 µM [3]: 75.2%

COc1ccc(-c2nnc(Nc3ccccc3)c3ccccc23)cc1
EC50 [1]: 20 nM | inhibition at 5 µM [4]: 3% | inhibition at 1 µM [3]: 97.3%

COc1ccc(-c2ccc(Nc3ccc(C)cc3)nn2)cc1
inhibition at 1 µM [3]: 49%

Clc1ccc(-c2csc(Nc3ccc(Oc4ccccc4)cc3)n2)cc1
EC50 [1]: 330 nM | EC50 [5]: 330 nM

Cc1cccc(Nc2nnc(-c3ccccc3)c3ccccc23)c1
EC50 [1]: 760 nM | inhibition (INH) [2]: Not Active | inhibition at 1 µM [3]: 74.1%

Cc1ccc(Nc2nnc(-c3ccccc3)c3ccccc23)cc1
EC50 [1]: 31 nM | inhibition at 5 µM [4]: 23% | inhibition at 1 µM [3]: 98.9%

Cc1ccc(Nc2nnc(-c3ccc4c(c3)OCO4)c3ccccc23)cc1
inhibition at 1 µM [3]: 59%

Cc1ccc(Nc2ccc(-c3ccccc3)nn2)cc1
inhibition at 1 µM [3]: 62.5%

COc1ccccc1-c1nnc(Nc2ccc(C)cc2)c2ccccc12
EC50 [1]: 590 nM | inhibition (INH) [2]: Not Active | inhibition at 1 µM [3]: 77.2%

Oc1ccc(Nc2nnc(-c3ccccc3)c3ccccc23)cc1
inhibition at 1 µM [3]: 26.7%

Cc1ccc(Nc2nnc(-c3ccc(OC(C)C)cc3)c3ccccc23)cc1
EC50 [1]: 700 nM | inhibition (INH) [2]: Not Active | inhibition at 1 µM [3]: 76.7%

COc1ccc(-c2nnc(Nc3cccc(C)c3)c3ccccc23)cc1
EC50 [1]: 640 nM | inhibition (INH) [2]: Not Active | inhibition at 1 µM [3]: 87.5%

c1ccc(Oc2ccc(Nc3nnc(-c4ccccc4)c4ccccc34)cc2)cc1
inhibition (INH) [2]: Not Active | inhibition at 1 µM [3]: 71.2%

COc1ccc(-c2nnc(N(C)c3ccc(C)cc3)c3ccccc23)cc1
EC50 [1]: 50 nM | inhibition (INH) [2]: Not Active | inhibition at 1 µM [3]: 87%

COc1ccc(-c2nnc(Nc3ccc(OCC(N)=O)cc3)c3ccccc23)cc1
inhibition (HCA-7): inactive

COc1ccc(-c2nnc(Nc3ccc(C)cc3)c3ccccc23)cc1
EC50 [1]: 32 nM | inhibition (INH) [2]: Not Active | inhibition at 1 µM [3]: 98.3%

Cc1ccc(Nc2nnc(-c3cccc(-c4ccccc4)c3)c3ccccc23)cc1
EC50 [1]: 540 nM | inhibition (INH) [2]: Not Active | inhibition at 1 µM [3]: 84.2%

COc1ccc(-c2nnc(Nc3ccc(Oc4ccccc4)cc3)c3ccccc23)cc1
EC50 [1]: 90 nM | inhibition (INH) [2]: Not Active | inhibition at 1 µM [3]: 92.6%

CCOc1ccc(-c2nnc(Nc3ccc(C)cc3)c3ccccc23)cc1
EC50 [1]: 570 nM | inhibition (INH) [2]: Not Active | inhibition at 1 µM [3]: 75.3%

NS(=O)(=O)c1ccc(Nc2nnc(-c3ccccc3)c3ccccc23)cc1
inhibition (HCA-7): inactive
